According to ChEMBL document CHEMBL3351274, “Sensitization of tumor necrosis factor-related apoptosis-inducing ligand (TRAIL)-resistant primary prostate cancer cells by isoegomaketone from Perilla frutescens” (J Nat Prod, 2014):

Columns and labels:
[1] = Induction of apoptosis in human RC-58T/h/SA#4 cells assessed as CHOP expression at 2.5 uM after 24 hrs by immunoblotting analysis relative to untreated control; assay type: functional
Outline: (§1)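 RC-58T/h/SA#4 cells seeded at 5 × 10^4 cells/mL and cultured 24 h, then given compound across a concentration series or at fixed dose over a time course. Lysates were quantified by BCA. 10 μg protein/lane run on 12% SDS-PAGE and transferred to nitrocellulose. Blots probed for p53, CHOP and β-actin with HRP secondary and ECL.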

[2] = Induction of apoptosis in human RC-58T/h/SA#4 cells assessed as CHOP expression at 20 uM after 18 hrs by immunoblotting analysis relative to untreated control; assay type: functional; outline: as §1
[3] = Induction of apoptosis in human RC-58T/h/SA#4 cells assessed as DR5 expression at 20 uM after 24 hrs by immunoblotting analysis relative to untreated control; assay type: functional
[4] = Sensitization of TRAIL-induced apoptosis in human RC-58T/h/SA#4 cells assessed as accumulation at Sub-G1 phase at 20 uM after 24 hrs by annexin-V/propidium iodide staining-based flow cytometry in presence of Dr5 Fc chimera (reference value: 4.8%); assay type: functional
[5] = Sensitization of TRAIL-induced apoptosis in human RC-58T/h/SA#4 cells assessed as PARP cleavage at 20 uM after 24 hrs by immunoblotting analysis relative to untreated control; assay type: functional
Outline: (§2)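 Cells seeded at 5 × 10^4 cells/mL and cultured 24 h, then given 20 μM compound and/or 100 ng/mL TRAIL for 24 h. Whole-cell lysate made in Tris/NaCl/EDTA/NaF/pyrophosphate/PMSF/aprotinin buffer, 30 min on ice, protein measured by BCA. 12% SDS-PAGE at 10 μg/lane, nitrocellulose blot, primary antibodies (caspase-3, -8, -9, Bax, Bcl-2, PARP) overnight at 4 °C, HRP secondary, ECL.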

[6] = Sensitization of TRAIL-induced apoptosis in human RC-58T/h/SA#4 cells assessed as procaspase-3 activation at 20 uM after 24 hrs by immunoblotting analysis relative to untreated control; assay type: functional; outline: as §2
[7] = Induction of apoptosis in human RC-58T/h/SA#4 cells assessed as CHOP expression at 20 uM after 3 hrs by immunoblotting analysis relative to untreated control; assay type: functional; outline: as §1
[8] = Induction of apoptosis in human RC-58T/h/SA#4 cells assessed as AIF level in cytosol at 20 uM after 24 hrs by immunoblotting analysis relative to untreated control; assay type: functional
Outline: (§3)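 Cells grown in DMEM/10% FBS at 37 °C, 5% CO2, then treated 24 h with compound (20 μM) with or without TRAIL (100 ng/mL). Whole lysates were used for Bax and Bcl-2. Cytosolic and mitochondrial fractions were prepared with a mitochondria isolation kit for AIF and cytochrome c. Blotting used 10 μg protein/lane, 12% SDS-PAGE, nitrocellulose, overnight primary antibody at 4 °C and ECL detection.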

[9] = Sensitization of TRAIL-induced apoptosis in human RC-58T/h/SA#4 cells assessed as procaspase-8 activation at 20 uM after 24 hrs by immunoblotting analysis relative to untreated control; assay type: functional; outline: as §2
[10] = Induction of apoptosis in human RC-58T/h/SA#4 cells assessed as procaspase-8 activation at 20 uM after 24 hrs by immunoblotting analysis relative to untreated control; assay type: functional; outline: as §2
Homo sapiens [11] = organism: Homo sapiens; experiment: Induction of apoptosis in human RC-58T/h/SA#4 cells assessed as CHOP expression at 2.5 to 40 uM by immunoblotting analysis relative to untreated control; assay type: functional, cell-based; settings: TDE = time-dependent effect; outline: as §1
[12] = Induction of apoptosis in human RC-58T/h/SA#4 cells assessed as DR5 expression at 10 uM after 24 hrs by immunoblotting analysis relative to untreated control; assay type: functional
[13] = Induction of apoptosis in human RC-58T/h/SA#4 cells assessed as DR5 expression at 20 uM after 18 hrs by immunoblotting analysis relative to untreated control; assay type: functional
Homo sapiens [14] = organism: Homo sapiens; experiment: Induction of apoptosis in human RC-58T/h/SA#4 cells assessed as p53 expression after 3 to 24 hrs by immunoblotting analysis relative to untreated control; assay type: functional, cell-based; outline: as §1
[15] = Induction of apoptosis in human RC-58T/h/SA#4 cells assessed as DR4 expression at 40 uM after 24 hrs by immunoblotting analysis relative to untreated control; assay type: functional
Homo sapiens [16] = organism: Homo sapiens; experiment: Induction of apoptosis in human RC-58T/h/SA#4 cells assessed as AIF level in mitochondria at 20 uM after 24 hrs by immunoblotting analysis relative to untreated control; assay type: functional, cell-based; outline: as §3
[17] = Induction of apoptosis in human RC-58T/h/SA#4 cells assessed as p53 expression at 10 uM after 24 hrs by immunoblotting analysis relative to untreated control; assay type: functional; outline: as §1
[18] = Sensitization of TRAIL-induced apoptosis in human RC-58T/h/SA#4 cells assessed as cytochrome C level in cytosol at 20 uM after 24 hrs by immunoblotting analysis relative to untreated control; assay type: functional
Outline: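 Cells given 20 μM compound and/or 100 ng/mL TRAIL for 24 h. Mitochondrial and cytosolic fractions prepared with a mitochondria isolation kit. Fractions resolved by 12% SDS-PAGE at 10 μg/lane and immunoblotted with anti-cytochrome c or anti-AIF overnight at 4 °C, then HRP secondary and ECL detection.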

[19] = Induction of apoptosis in human RC-58T/h/SA#4 cells assessed as p53 expression at 20 uM after 24 hrs by immunoblotting analysis relative to untreated control; assay type: functional; outline: as §1
[20] = Induction of apoptosis in human RC-58T/h/SA#4 cells assessed as CHOP expression at 10 uM after 24 hrs by immunoblotting analysis relative to untreated control; assay type: functional; outline: as §1
Homo sapiens [21] = organism: Homo sapiens; experiment: Induction of apoptosis in human RC-58T/h/SA#4 cells assessed as DR5 expression after 24 hrs by immunoblotting analysis relative to untreated control; assay type: functional, cell-based
[22] = Sensitization of TRAIL-induced apoptosis in human RC-58T/h/SA#4 cells assessed as accumulation at Sub-G1 phase at 20 uM after 24 hrs by annexin-V/propidium iodide staining-based flow cytometry (reference value: 4.8%); assay type: functional
[23] = Sensitization of TRAIL-induced apoptosis in human RC-58T/h/SA#4 cells assessed as Bcl-2 activation at 20 uM after 24 hrs by immunoblotting analysis relative to untreated control; assay type: functional; outline: as §2
[24] = Induction of ROS generation in human RC-58T/h/SA#4 cells at 40 uM after 30 mins by flow cytometry (reference value: 1.9%); assay type: functional
[25] = Induction of ROS generation in human RC-58T/h/SA#4 cells at 10 uM after 30 mins by flow cytometry (reference value: 1.9%); assay type: functional
[26] = Induction of apoptosis in human RC-58T/h/SA#4 cells assessed as CHOP expression at 20 uM after 12 hrs by immunoblotting analysis relative to untreated control; assay type: functional; outline: as §1
[27] = Induction of apoptosis in human RC-58T/h/SA#4 cells assessed as p53 expression at 20 uM after 6 hrs by immunoblotting analysis relative to untreated control; assay type: functional; outline: as §1

CC(C)/C=C/C(=O)c1ccoc1
Ratio [1]: 1.3
Ratio [2]: 2
Ratio [3]: 1.2
Activity [4]: 14.3%
Ratio [5]: 0.7
Ratio [6]: 0.4
Ratio [7]: 1
Ratio [8]: 1.1
Ratio [9]: 0.3
Ratio [10]: 1.2
Activity (Homo sapiens [11]): tde
Ratio [12]: 1.2
Ratio [13]: 1.5
Activity (Homo sapiens [14]): Dose-dependent effect
Ratio [15]: 1.1
Ratio (Homo sapiens [16]): 1.2
Ratio [17]: 2
Ratio [18]: 1.2
Ratio [19]: 2.3
Ratio [20]: 1.4
Activity (Homo sapiens [21]): Dose-dependent effect
Activity [22]: 18%
Ratio [23]: 0.5
Activity [24]: 2.5%
Activity [25]: 2%
Ratio [26]: 1.6
Ratio [27]: 1.1
